Compound activity as filed in PubChem BioAssay.
Compounds with a hit are over-represented: about 4.9% of the library has one in this group of screens.
WT yeast gro inh – growth inhibition of WT strain, primary screen, mitochondrial fusion inhibitor project, WT and mutant strains, chemical genetic. inhibition, % at 10 µM. mitochondrial fusion phenotypic screen. 190,000 compounds, 2.1% hits; in the data active = inhibition above about 58%; tested in S. cerevisiae
RAM inhibit – inhibitors of the yeast RAM network, primary screen, dse1pr::URA3 reporter, 5-FOA selection; S. cerevisiae dse1pr::URA3 reporter, 5-FOA growth OD615, 2 d; analog-sensitive cbk1-as2 kinase mutant strain; inhibition, % at 50 µM; 190,000 compounds, 1.8% hits; AID 868, 2007;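 active = inhibition above a set limit, 3 SD over mean compound inhibition, cut at about 8.4% in these data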;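 note: inhibition rescues growth on 5-FOA so higher OD means more RAM inhibition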
NPY Y1 blocker – NPY-Y1 receptor antagonists, primary screen, cell-based; HEK293-CNG Y1 cells, membrane potential fluorescence; NPY at EC95, then isoproterenol; inhibition, % at 3.6 µM; 200,000 compounds, 1% hits; AID 1040, 2008;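 active = inhibition above the campaign mean inhibition of all tested compounds plus 3 SD, cut at about 20% in these data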
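Benchmarks – high control isoproterenol alone, low control NPY with isoproterenol · Material – HEK293 Y1/CNG channel cell line · Times – dye 3 h, compound 60 min room temperature, stimulation 45 min · Probe or stimulus – NPY (25 nM), isoproterenol (1 µM), Ro 20-1724 (25 µM) · Evaluation – % inhibition of NPY effect · Signal – fluorescence, membrane potential probe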
NPY-Y2 PAM-ag – NPY-Y2 potentiators or agonists, primary screen, cell-based. Neuropeptide Y receptor type 2 (Homo sapiens), P49146. cells expressing NPY-Y2, potentiator/agonist read-out. activation, % at 3.6 µM. 220,000 compounds, 0.45% hits. AID 1359, 2008; in the data active = activation above about 27%;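 note: cells stimulated with NPY near EC25 plus isoproterenol at EC100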
Target sequence (P49146 whole entry, looked up): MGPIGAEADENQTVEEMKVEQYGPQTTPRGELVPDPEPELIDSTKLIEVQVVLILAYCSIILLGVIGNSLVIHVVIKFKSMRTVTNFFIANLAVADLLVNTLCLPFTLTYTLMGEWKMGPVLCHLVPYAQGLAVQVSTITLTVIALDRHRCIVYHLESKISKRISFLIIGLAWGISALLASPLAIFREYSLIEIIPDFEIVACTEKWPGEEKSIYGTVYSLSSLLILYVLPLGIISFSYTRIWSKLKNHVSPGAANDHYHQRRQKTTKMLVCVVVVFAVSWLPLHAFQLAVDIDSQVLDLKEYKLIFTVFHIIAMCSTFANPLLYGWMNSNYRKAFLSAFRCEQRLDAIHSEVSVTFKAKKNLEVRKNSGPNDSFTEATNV
NPY-Y1 PAM-ag – NPY-Y1 receptor potentiators or agonists, primary screen, cell-based. activation, % at 3.6 µM. NPY-Y1 expressing cells, potentiator/agonist activation. 220,000 compounds, 0.37% hits; in the data active = activation above about 33%, passing the limit was not always enough;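 note: cells stimulated with NPY at EC10 then isoproterenol at EC100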
NPY Y2 blocker – NPY-Y2 receptor antagonists, primary screen, cell-based; AID 793, 2007; inhibition, % at 2.7 µM; NPY-Y2 expressing cells, antagonist mode; 140,000 compounds, 0.99% hits; Neuropeptide Y receptor type 2 (Homo sapiens), P49146
NPY-Y1 ant conf – NPY-Y1 receptor antagonists, retest of hits, confirmation, HEK293-CNG cells, membrane potential fluorescence, triplicate. shares compounds with NPY Y1 blocker. cAMP; NPY challenge against isoproterenol-raised cAMP. inhibition, % at 3.6 µM. 1,200 compounds, 21% hits. AID 1254, 2008; in the data active = inhibition above about 20%
NPY-Y2 antag ct – NPY-Y2 receptor antagonists, selectivity check, confirmation, counter-screen for NPY-Y1 antagonist project, HEK293-CNG cells, membrane potential fluorescence, triplicate; shares compounds with NPY Y1 blocker; 1,200 compounds, 28% hits; AID 1255, 2008; inhibition, % at 3.6 µM; antagonism; cells given NPY, then isoproterenol
NPY-Y1 confirm – NPY-Y1 potentiators or agonists, confirmation, cell-based; activation, % at 3.6 µM; cell-based NPY-Y1 potentiator/agonist assay; shares compounds with NPY-Y1 PAM-ag; 280 compounds, 20% hits; in the data active = activation above about 45%;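 note: cells challenged with NPY at its EC10 plus isoproterenol stimulus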
NPY-Y2 counter – NPY-Y2 potentiators or agonists, counter-screen for NPY-Y1 potentiator project, cell-based, fluorescence. shares compounds with NPY-Y1 PAM-ag. HEK293-CNG cells, membrane-potential fluorescence (FLIPR), 1536-well. activation, % at 3.6 µM. 280 compounds, 20% hits; in the data active = activation above about 33%
NPY-Y1 agonist – NPY-Y1 direct agonists without NPY, confirmation, counter-screen for NPY-Y1 potentiator project, cell-based, fluorescence | shares compounds with NPY-Y1 PAM-ag | HEK293 Y1-CNGC, membrane potential fluorescence, agonist mode | activation, % at 3.6 µM | 280 compounds, 50% hits;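 active = percent activation above the mean of DMSO-only control wells plus 3 SD of those wells, cut at about 18% in these data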;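 note: cells challenged with isoproterenol plus Ro 20-1724 with no NPY in test wells; Y1 agonism lowers isoproterenol-driven cAMP and reduces probe fluorescence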
NPY-Y2 ag – NPY-Y2 direct agonists without NPY, counter-screen for NPY-Y1 potentiator project, cell-based, fluorescence | shares compounds with NPY-Y1 PAM-ag | HEK293 Y2-CNGC, membrane potential fluorescence, agonist mode | activation, % at 3.6 µM | 280 compounds, 67% hits | AID 1698, 2009;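 active = activation above the solvent-only control wells' mean plus 3 SD, cut at about 11% in these data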;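 note: agonism lowers cAMP so well fluorescence drops in active wells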
CNGC counter – CNGC cAMP sensor activity inhibitors, counter-screen for NPY-Y1 potentiator/agonist project, cell-based, HEK293-CNG parental, membrane potential fluorescence, Y1 set. isoproterenol cAMP. inhibition, % at 3.6 µM. shares compounds with NPY-Y1 PAM-ag. AID 1704, 2009. 280 compounds, 42% hits;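 active = inhibition above the mean of stimulated solvent-only control wells plus 3 SD, cut at about 22% in these data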
NPY-Y2 confirm – NPY-Y2 potentiators or agonists, confirmation, cell-based | activation, % at 3.6 µM | 450 compounds, 20% hits | AID 1539, 2009 | shares compounds with NPY-Y2 PAM-ag | cell-based NPY-Y2 potentiator/agonist assay; in the data active = activation above about 33%
NPY-Y1 counter – NPY-Y1 potentiators or agonists, counter-screen for NPY-Y2 potentiator project, cell-based, fluorescence; Y1 HEK293-CNG cells, membrane potential fluorescence; shares compounds with NPY-Y2 PAM-ag; AID 1651, 2009; activation, % at 3.6 µM; 450 compounds, 20% hits; in the data active = activation above about 45%;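 note: cells stimulated with submaximal NPY then isoproterenol with phosphodiesterase inhibitor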
NPY-Y1 agonist 2 – NPY-Y1 direct agonists, selectivity assay for NPY-Y2 potentiator project, cell-based, fluorescence; 450 compounds, 37% hits; HEK293 Y1-CNGC, membrane potential fluorescence, agonism; activation, % at 3.6 µM; shares compounds with NPY-Y2 PAM-ag;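 active = activation above the mean of DMSO-only control wells plus 3 SD, cut at about 18% in these data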;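 note: cells stimulated with 1 µM isoproterenol plus the PDE inhibitor Ro 20-1724; Y1 agonists lower the membrane potential dye signal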
CNGC inhibitor – CNGC cAMP sensor activity inhibitors, counter-screen for NPY-Y2 potentiator project, cell-based, HEK293-CNG parental, membrane potential fluorescence. isoproterenol cAMP. inhibition, % at 3.6 µM. 450 compounds, 32% hits. shares compounds with NPY-Y2 PAM-ag;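 active = inhibition above the control-well mean plus 3 SD of those wells, cut at about 22% in these data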
NPY-Y2 ag 2 – NPY-Y2 direct agonists, counter-screen for NPY-Y2 potentiator project, cell-based, fluorescence; 450 compounds, 56% hits; activation, % at 3.6 µM; shares compounds with NPY-Y2 PAM-ag; HEK293 Y2/CNGC cells, membrane potential fluorescence, agonist mode; AID 1710, 2009;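 active = activation above the mean of solvent-only control wells plus 3 SD, cut at about 10% in these data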;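 note: cells stimulated by isoproterenol with no NPY added so direct agonism is tested; agonism lowers probe fluorescence through less cAMP and CNG channel opening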
Large screens that a line does not name were inactive (follow-up assays come after a bar, where shown). Cut-off read from the data, not from the text of the source, unless noted: active = inhibition above about 17%; inactive = the rest.

Cc1ccc(NC(=O)CN2C(=O)CN=C(c3ccccc3)c3cc(Cl)ccc32)cc1	none
CC(CCc1ccccc1)NCCC#N (stereo not drawn)	NPY-Y1 PAM-ag 56 (no result: WT yeast gro inh, RAM inhibit, NPY Y1 blocker, NPY Y2 blocker) | NPY-Y1 confirm inactive | NPY-Y2 counter inactive | NPY-Y1 agonist inactive | NPY-Y2 ag inactive | CNGC counter inactive
CC[n+]1c(/C=C/N(C)c2ccccc2)sc2ccc(Cl)cc21	none
Cc1cc(C)n(-c2ccc(NN=C(C#N)C#N)cc2)n1	NPY-Y2 PAM-ag 42 (no result: WT yeast gro inh, RAM inhibit, NPY Y1 blocker, NPY Y2 blocker) | NPY-Y2 confirm inactive | NPY-Y1 counter inactive | NPY-Y1 agonist 2 inactive | CNGC inhibitor inactive | NPY-Y2 ag 2 inactive
O=P(Nc1ccccc1)(Nc1ccccc1)Oc1ccc(Cl)cc1	NPY-Y1 PAM-ag 41 | NPY-Y1 confirm inactive | NPY-Y2 counter inactive | NPY-Y1 agonist 23 | NPY-Y2 ag 22 | CNGC counter 44
CCC(C)N1C(=O)NC(=O)C2(Cc3c(ccc4ccccc34)N(C)C2)C1=O (stereo not drawn)	none
Cc1nn(Cc2ccccc2Cl)c(C)c1C(=O)OCC(=O)N1CC(C)OC(C)C1 (stereo not drawn)	none
O=c1[nH]c(=S)n(CCC2=CCCCC2)c(O)c1/C=N/Nc1ccccc1	none (no result: WT yeast gro inh, RAM inhibit, NPY Y1 blocker, NPY Y2 blocker)
C/C1=C\[C@@H](C)C/C=C/[C@H]2[C@@H]3O[C@]3(C)[C@@H](C)[C@H]3[C@H](Cc4c[nH]c5ccccc45)NC(=O)[C@]32C(=O)/C=C/C(=O)[C@@H]1O	WT yeast gro inh 71, NPY Y1 blocker 40, NPY-Y2 PAM-ag 39 (no result: NPY Y2 blocker) | NPY-Y1 ant conf 35 | NPY-Y2 antag ct inactive | NPY-Y2 confirm inactive | NPY-Y1 counter inactive | NPY-Y1 agonist 2 inactive | CNGC inhibitor inactive | NPY-Y2 ag 2 17
CC(C)(C)c1cc([N+](=O)[O-])cc(C(C)(C)C)c1O	NPY-Y2 PAM-ag 45 (no result: NPY Y2 blocker) | NPY-Y2 confirm inactive | NPY-Y1 counter inactive | NPY-Y1 agonist 2 inactive | CNGC inhibitor inactive | NPY-Y2 ag 2 inactive
COc1ccc2c(c1)c(C(=O)CN1CCN(C)CC1)c(C)n2Cc1ccccc1	NPY Y1 blocker 25 | NPY-Y1 ant conf inactive | NPY-Y2 antag ct inactive
